Measured values reported in the RNAGym collection of RNA variant scans (doi:10.1126/science.aae0568).
This sample holds only a part of the variants without activity.

B1: tRNA (parent)
chain: GUUCCGUUGGCGUAAUGGUAACGCGUCUCCCUCCUAAGGAGAAGACUGCGGGUUCGAGUCCCGUACGGAACG

Variants of: B1
Test: yeast fitness relative to wild type (ratio to wild type); higher = fitter; tRNA-Arg(CCU), competitive growth, 37 C, YPD
Method in brief: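 Genotype frequency changes were the basis for Darwinian fitness relative to wild type. The frequencies came from 100-nucleotide paired-end sequencing of gene amplicons from the start population and each end population of pooled yeast strains with tRNA-Arg(CCU) gene variants at the native locus. Competition ran in YPD at 37°C for 24 hours in six replicates, genotypes needed ≥ 100 starting reads, and estimates < 0.5 were set to 0.5.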

Variant	yeast fitness
GUUCCGUUGGCGUAAUGGUAACGCGUCUCCCUCCUAGGGAAAAGACUGCAGGUUCGAGUCCCGUACGGAACG	≤ 0.5
GUUCCGUUGGCGUAAUGGUAACGCGUCUCCCUCCUAGGGCGAAGACUGCGGGUUCGAGUCCCGUACGGAACG	0.685
GUUCCGUUGGCGUAAUGGUAACGCGUCUCCCUCCUAGGGGGAAGACUGCGGGUUCGAGUCCCGUACGGAACG	0.912
GUUCCGUUGGCGUAAUGGUAACGCGUCUCCCUCCUAGGGAGAAGACUGUGGGUUCGAGUCCCGUACGGAACG	0.819
GUUCCGUUGGCGUAAUGGUAACGCGUCUCCCUCCUAGGGAGAAGACUGCGGGUUGGAGUCCCGCACGGAACG	0.633
GUUCCGUUGGCGUAAUGGUAACGCGUCUCCCUCCUACGGAGAAGACUGCGGGUUCGAGUCCCGUACUGAACG	0.828
GUUCCGUUGGCGUAAUGGUAACGCGUCUCCCUCCUACGGAGAAGACGGCGGGUUCGAGUCCCGUACGGAACG	0.573
GUUCCGUUGGCGUAAUGGUAACGCGUCUCCCUCCUAGGGAGAAAACUGCGGGUUCGAGUCCCGUACGGUACG	0.525
GUUCCGUUGGCGUAAUGGUAACGCGUCUCCCUCCUAGGGAGCAGACUGCGGGUUCGAGUCCCGUACGGAACG	0.806
GUUCCGUUGGCGUAAUGGUAACGCGUCUCCCUCCUACGGAGAAGACAGCGGGUUCGAAUCCCGUACGGAACG	≤ 0.5
GUUCCGUUGGCGUAAUGGUAACGCGUCUCCCUCCUAGGGAGAAGACAGCGGGUUCGAGUACCGUACGGAACG	≤ 0.5
GUUCCGUUGGCGUAAUGGUAACGCGUCUCCCUCCUACGGAGAAGACUACGGGUUCGAGUCCCGUACGGAACG	0.779
GUUCCGUUGGCGUAAUGGUAACGCGUCUCCCUCCUACGGAGAAGACUCCGGGUUCGAGUCCCGUACGGAACG	0.751
GUUCCGUUGGCGUAAUGGUAACGCGUCUCCCUCCUAGGGAGAAGACUGCGCGUUCGAGUCCCGUACGGAUCG	≤ 0.5
GUUCCGUUGGCGUAAUGGUAACGCGUCUCCCUCCUAGGGAGAAGACUGCGGGUUCGAGUCCCGUGCGGAACG	0.695
GUUCCGUUGGCGUAAUGGUAACGCGUCUCCCUCCUAGGGAGAAGACUGCGGGUUCGAGUCCCGUUCGGAACG	0.598
GUUCCGUUGGCGUAAUGGUAACGCGUCUCCCUCCUACGGAGAAGACUGCGGGUUCAAGUCCCGUACGUAACG	0.602
GUUCCGUUGGCGUAAUGGUAACGCGUCUCCCUCCUAGGGAGAAGACUGCGGGUUCGAGUUCCGUACGGAUCG	≤ 0.5
GUUCCGUUGGCGUAAUGGUAACGCGUCUCCCUCCUACGGAGAACACUGCGGCUUCGAAUCCCGUACGGAACG	≤ 0.5

Variant	yeast fitness
GUUCCGUUGGCGUAAUGGUAACGCGUCUCCCUCCUAGGGAGAAAACUGCGGGUUCGAGUCCCGGACGGAACG	≤ 0.5
GUUCCGUUGGCGUAAUGGUAACGCGUCUCCCUCCUACGGAGAAGACUGCGGGUUCGAGUCCAGUACGGAACG	0.874
GUUCCGUUGGCGUAAUGGUAACGCGUCUCCCUCCUAGGGAGAAAACUGCGGGUUCGAGUCCCGUACGGAACG	0.73
GUUCCGUUGGCGUAAUGGUAACGCGUCUCCCUCCUAGGGAGAACACUGCGGGUUCGAGUCCCGUACGGAACG	0.809
GUUCCGUUGGCGUAAUGGUAACGCGUCUCCCUCCUAGGGAGAAGACUGCGGGUUCGAGUCCCGUAAGGAACG	0.63
GUUCCGUUGGCGUAAUGGUAACGCGUCUCCCUCCUAGGGAGAAGAGUGCGGGUUCAAGUCCCGUACGGAACG	0.624
GUUCCGUUGGCGUAAUGGUAACGCGUCUCCCUCCUACGCAGAAGACUGCGGGUUCGAGUCCCGUACGGAACG	0.534
GUUCCGUUGGCGUAAUGGUAACGCGUCUCCCUCCUAGGGAGAAGACCGCGGGUUCGAGUCCCGUACGGAACG	0.744
GUUCCGUUGGCGUAAUGGUAACGCGUCUCCCUCCUAGGGAGAAAACUGCGGGUUCGAGUCCCGUAUGGAACG	0.731
GUUCCGUUGGCGUAAUGGUAACGCGUCUCCCUCCUACGGAGAAGACUGCCGGUUCGAGUCCCGUACGGAACG	0.551
GUUCCGUUGGCGUAAUGGUAACGCGUCUCCCUCCUAGGGAGAAGACUGCGGGUUCGGGUCCCGUACGGAACG	0.87
GUUCCGUUGGCGUAAUGGUAACGCGUCUCCCUCCUAGGGAGAAGACUGCGGGUUCGUGUCCCGUACGGAACG	0.55
GUUCCGUUGGCGUAAUGGUAACGCGUCUCCCUCCUAGGGAGAAGACUGCGGGUUAGAGUCCCGUACAGAACG	≤ 0.5
GUUCCGUUGGCGUAAUGGUAACGCGUCUCCCUCCUAGGGAGAGGACUGCGGGUUCGAGUCCCGUACGGAACG	0.734
GUUCCGUUGGCGUAAUGGUAACGCGUCUCCCUCCUAGGGAGAAGACUGCAGGUUCGAGUCCCGUACGGAACG	0.842
GUUCCGUUGGCGUAAUGGUAACGCGUCUCCCUCCUAGGGAGAAGACUGCGGGUUCGAGUCCCGUACGGCACG	0.97
GUUCCGUUGGCGUAAUGGUAACGCGUCUCCCUCCUACGGAGAAGACUGCGGGUUCGAGUCCCCUACGGCACG	≤ 0.5
GUUCCGUUGGCGUAAUGGUAACGCGUCUCCCUCCUAGGGAGGAGACUGAGGGUUCGAGUCCCGUACGGAACG	≤ 0.5
